{"data": "Experimental data collected from several papers", "UGT2B7": "UDP-glucuronosyltransferase 2B7 (UGT2B7, Homo sapiens, UniProt P16662)", "note": "Each line is one published result; the experiments were not run side by side."}
{"Structure (SMILES)": "CCOC(=O)CC1SC(=NN=Cc2ccc(O)c(OC)c2)NC1=O (stereo not drawn)", "target or system": "LLC-MK2", "test": "cell growth or viability, MTT", "conditions": "96 h, pH 7.2", "endpoint": "CC50", "result": "545 µM"}
{"Structure (SMILES)": "CC1(C)CC[C@]2(C)CC[C@]3(C)[C@H]4CC=C5[C@@H](CC[C@H](O)C5(C)C)[C@]4(C)CC[C@@]3(C)[C@@H]2C1", "target or system": "RD", "test": "cell growth or viability, WST-1", "endpoint": "IC50", "result": "79.8 µM"}
{"Structure (SMILES)": "CCOC(=O)CC1SC(=NN=Cc2cccc(Br)c2)NC1=O (stereo not drawn)", "target or system": "LLC-MK2", "test": "cell growth or viability, MTT", "conditions": "96 h, pH 7.2", "endpoint": "CC50", "result": "446 µM"}
{"Structure (SMILES)": "COc1cc(OC)cc(N(CCNC(C)C)c2ccc3ncc(-c4cnn(C)c4)nc3c2)c1", "target or system": "LLC-PK1", "system": "Caco-2", "endpoint": "Papp", "result": "19.8 ×10⁻⁶ cm/s"}
{"Structure (SMILES)": "COc1cccc(OC)c1-c1cc(C(=O)NC2(C(=O)O)C3CC4CC(C3)CC2C4)nn1-c1ccc(C(=O)N(C)CCCN(C)CCCN(C)C(=O)CN2CCN(CC(=O)[O-])CCN(CC(=O)[O-])CCN(CC(=O)[O-])CC2)cc1C(C)C.[177Lu+3] (stereo not drawn)", "target or system": "HT-29", "system": "liver", "conditions": "intravenous, 4 h, tumour-bearing", "endpoint": "tracer uptake", "result": "3.1 %ID/g"}
{"Structure (SMILES)": "C/C=C(/C)C(=O)O[C@@H]1[C@H](OC(C)=O)c2c(ccc3ccc(=O)oc23)OC1(C)C", "target or system": "RD", "test": "cell growth or viability, WST-1", "endpoint": "IC50", "result": "44.4 µM"}
{"Structure (SMILES)": "C[C@@H](Nc1cc(F)cc(F)c1)c1cc(C(=O)N(C)C)cc2c(=O)cc(N3CCOCC3)oc12", "system": "human, plasma", "conditions": "oral, 30 mg, patients", "endpoint": "Tmax", "result": "1.53 h"}
{"Structure (SMILES)": "CC(C)n1cc(C#N)c2cc(-n3cc(C(=O)O)cn3)ccc21", "system": "human, plasma", "conditions": "oral, 200 mg, single dose, fasted, healthy volunteers", "endpoint": "Tmax", "result": "2.7 h"}
{"Structure (SMILES)": "CCOC(=O)CC1SC(=NN=Cc2ccccc2Cl)NC1=O (stereo not drawn)", "target or system": "LLC-MK2", "test": "cell growth or viability, MTT", "conditions": "96 h, pH 7.2", "endpoint": "CC50", "result": "229 µM"}
{"Structure (SMILES)": "C[C@H](O)c1cc(C(=O)N[C@@H](C)Cn2ccc(-c3ccc(C#N)c(Cl)c3)n2)n[nH]1", "target or system": "UGT2B7", "test": "enzyme activity, inhibitor", "system": "human, liver microsomes", "endpoint": "IC50", "result": "> 100 µM"}
{"Structure (SMILES)": "C=C1CCC2C(C)(CO)C(=O)CCC2(C)C1CCC1=CCOC1=O (stereo not drawn)", "target or system": "UGT2B7", "test": "enzyme activity, inhibitor", "conditions": "100 µM", "endpoint": "inhibition", "result": "94%"}
{"Structure (SMILES)": "CCOC(=O)CC1SC(=NN=Cc2ccccc2OC)NC1=O (stereo not drawn)", "target or system": "LLC-MK2", "test": "cell growth or viability, MTT", "conditions": "96 h, pH 7.2", "endpoint": "CC50", "result": "539 µM"}
{"Structure (SMILES)": "CC(=O)O[C@@H]1c2c(ccc3ccc(=O)oc23)OC(C)(C)[C@@H]1OC(=O)C1(C)OC1C (stereo partly drawn)", "target or system": "RD", "test": "cell growth or viability, WST-1", "endpoint": "IC50", "result": "42.8 µM"}
{"Structure (SMILES)": "C=C1CC[C@@H]2[C@](C)(CO)[C@H](O)CC[C@@]2(C)[C@@H]1C/C=C1/C(=O)OC[C@H]1O", "target or system": "UGT2B7", "test": "enzyme activity, inhibitor", "conditions": "100 µM, pH 7.4", "endpoint": "inhibition", "result": "94%"}
{"Structure (SMILES)": "CCOC(=O)CC1SC(=NN=Cc2ccc(OC)cc2)NC1=O (stereo not drawn)", "target or system": "LLC-MK2", "test": "cell growth or viability, MTT", "conditions": "96 h, pH 7.2", "endpoint": "CC50", "result": "399 µM"}
